Calls of active or inactive are those of the source.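 Rule for the calls: active = IC50 at or below 5 µM; inactive = the rest.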
Molecular target: Steroidogenic factor 1 (Homo sapiens) (UniProt Q13285)
Test: dose-dependent SF-1 transcriptional inhibition – cell-based, luminescence, selectivity assay for LRH1 inverse agonist project, dose response (AID 488780)
Conditions: HEK293T SF-1 5xSFRE luciferase reporter, 20 h
How it was run: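 Material: HEK293T with SF-1 and 5xSFRE luciferase reporter; Dosing: Nine-point dilution series, nominal top 10 µM; Incubation: 24 h bulk transfection before replating, then 20 h compound exposure; Signal: luminescence from SFRE-driven luciferase; Evaluation: IC50 from percent inhibition versus DMSO; Control set: DMSO-treated cells as normalization reference; Replicates: triplicate.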

Chain of Steroidogenic factor 1 (Homo sapiens) (Q13285 whole entry, looked up): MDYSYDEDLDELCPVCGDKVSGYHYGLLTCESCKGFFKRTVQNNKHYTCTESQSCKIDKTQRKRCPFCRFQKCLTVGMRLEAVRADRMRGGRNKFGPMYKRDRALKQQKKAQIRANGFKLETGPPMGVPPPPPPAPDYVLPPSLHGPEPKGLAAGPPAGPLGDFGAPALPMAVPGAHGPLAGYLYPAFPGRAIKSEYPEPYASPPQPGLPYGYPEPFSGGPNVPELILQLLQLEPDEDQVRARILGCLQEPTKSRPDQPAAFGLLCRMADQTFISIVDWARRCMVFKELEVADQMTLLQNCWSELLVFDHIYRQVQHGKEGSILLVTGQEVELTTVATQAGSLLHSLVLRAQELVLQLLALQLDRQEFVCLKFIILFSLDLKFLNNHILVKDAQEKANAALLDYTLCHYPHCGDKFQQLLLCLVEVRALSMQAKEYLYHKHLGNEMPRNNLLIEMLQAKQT

| IC50 | Compound |
| --- | --- |
| inactive | O=c1cc(N2CCN(C3CCCCC3)CC2)[nH]c(=O)n1C1CCCCC1 |
| > 10 µM (inactive) | O=c1cc(N2CCN(c3cccc(Cl)c3)CC2)[nH]c(=O)n1C1CCCCC1 |

Same assay, conditions: HEK293T SF-1 5xSFRE luciferase reporter, 20 h; at 10 µM (top of the series)

| Compound | fold change, <1 = inhibition |
| --- | --- |
| O=c1cc(N2CCN(Cc3ccc(Cl)cc3)CC2)[nH]c(=O)n1C1CCCCC1 | inactive |
| CCn1c(=O)cc(N2CCN(c3cccc(Cl)c3)CC2)[nH]c1=O | inactive |
| Cn1c(=O)cc(N2CCN(c3cccc(Cl)c3)CC2)[nH]c1=O | inactive |
| C=CCn1c(=O)cc(N2CCN(c3cccc(C(F)(F)F)c3)CC2)[nH]c1=O | inactive |
| CC(C)Cn1c(=O)cc(N2CCN(c3cccc(C(F)(F)F)c3)CC2)[nH]c1=O | inactive |
| O=c1cc(N2CCN(c3ccnc4cc(Cl)ccc34)CC2)[nH]c(=O)n1C1CCCCC1 | inactive |
| O=c1cc(N2CCN(c3nc(-c4ccccc4)ns3)CC2)[nH]c(=O)n1C1CCCCC1 | inactive |

Further lines, results first:

| fold change, <1 = inhibition | Compound |
| --- | --- |
| inactive | CCn1c(=O)cc(N2CCN(c3cccc(C(F)(F)F)c3)CC2)[nH]c1=O |
| inactive | O=c1cc(N2CCN(c3cccc(C(F)(F)F)c3)CC2)[nH]c(=O)n1C1CCCCC1 |
| inactive | O=c1cc(N2CCN(c3ccccc3)CC2)[nH]c(=O)n1C1CCCCC1 |
| inactive | O=c1cc(N2CCN(c3cccc(Cl)c3Cl)CC2)[nH]c(=O)n1C1CCCCC1 |
| inactive | O=c1cc(N2CCN(c3ccccn3)CC2)[nH]c(=O)n1C1CCCCC1 |
| inactive | O=c1cc(N2CCN(c3cccc(Cl)n3)CC2)[nH]c(=O)n1C1CCCCC1 |
| inactive | Cc1cc(C)cc(N2CCN(c3cc(=O)n(C4CCCCC4)c(=O)[nH]3)CC2)c1 |

— PubChem BioAssay AID488780 (The Scripps Research Institute Molecular Screening Center, 2010)
